Active and inactive are the calls of the source. The rule behind the calls is not given here.
Tests used:
[1] = biological target: T1, Retinal dehydrogenase 2 (Homo sapiens) (UniProt O94788); assay: Inhibition of human recombinant ALDH1A2 assessed as remaining enzyme activity at 25 uM pre-incubated for 5 mins before acetaldehyde addition by continuous spectrometric assay relative to control
T1 sequence (whole entry): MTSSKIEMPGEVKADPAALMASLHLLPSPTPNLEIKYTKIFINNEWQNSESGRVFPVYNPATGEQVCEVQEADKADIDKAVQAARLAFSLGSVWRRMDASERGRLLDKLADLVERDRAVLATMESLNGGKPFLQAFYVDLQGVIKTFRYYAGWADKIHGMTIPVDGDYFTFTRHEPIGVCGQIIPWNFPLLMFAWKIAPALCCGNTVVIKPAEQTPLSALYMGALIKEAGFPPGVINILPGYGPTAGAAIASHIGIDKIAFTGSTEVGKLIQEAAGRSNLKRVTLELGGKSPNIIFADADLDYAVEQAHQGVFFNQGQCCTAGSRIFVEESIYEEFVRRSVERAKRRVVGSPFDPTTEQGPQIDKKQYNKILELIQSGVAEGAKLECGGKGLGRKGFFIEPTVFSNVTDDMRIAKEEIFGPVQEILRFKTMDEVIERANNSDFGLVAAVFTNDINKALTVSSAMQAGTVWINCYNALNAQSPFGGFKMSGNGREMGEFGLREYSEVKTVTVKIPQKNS
How it was run: (§1)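 Preliminary single-concentration screen at 25 μM against human recombinant ALDH1A1, ALDH1A2 and ALDH1A3, scored as residual enzyme activity versus control.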

[2] = biological target: T2, Retinaldehyde dehydrogenase 3 (Homo sapiens) (UniProt P47895); assay: Inhibition of human recombinant ALDH1A3 assessed as remaining enzyme activity at 25 uM pre-incubated for 5 mins before acetaldehyde addition by continuous spectrometric assay relative to control; how it was run: as §1
T2 sequence (whole entry): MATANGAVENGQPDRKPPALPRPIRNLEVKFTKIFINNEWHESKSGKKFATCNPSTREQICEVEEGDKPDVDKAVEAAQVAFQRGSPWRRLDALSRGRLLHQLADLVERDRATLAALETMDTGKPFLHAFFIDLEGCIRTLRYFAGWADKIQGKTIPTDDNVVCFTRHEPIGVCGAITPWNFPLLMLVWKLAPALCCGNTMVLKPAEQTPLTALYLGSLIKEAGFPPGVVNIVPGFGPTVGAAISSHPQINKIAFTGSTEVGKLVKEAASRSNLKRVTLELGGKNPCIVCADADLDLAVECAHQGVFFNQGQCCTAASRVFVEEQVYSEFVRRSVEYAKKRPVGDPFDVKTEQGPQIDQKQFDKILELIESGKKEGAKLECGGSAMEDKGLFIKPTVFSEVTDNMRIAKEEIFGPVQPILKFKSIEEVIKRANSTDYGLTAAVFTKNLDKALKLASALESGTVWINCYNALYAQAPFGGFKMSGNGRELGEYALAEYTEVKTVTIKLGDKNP

[3] = biological target: T3, Aldehyde dehydrogenase 1A1 (Homo sapiens) (UniProt P00352); assay: Inhibition of human recombinant ALDH1A1 assessed as remaining enzyme activity at 25 uM pre-incubated for 5 mins before acetaldehyde addition by continuous spectrometric assay relative to control; how it was run: as §1
T3 sequence (whole entry): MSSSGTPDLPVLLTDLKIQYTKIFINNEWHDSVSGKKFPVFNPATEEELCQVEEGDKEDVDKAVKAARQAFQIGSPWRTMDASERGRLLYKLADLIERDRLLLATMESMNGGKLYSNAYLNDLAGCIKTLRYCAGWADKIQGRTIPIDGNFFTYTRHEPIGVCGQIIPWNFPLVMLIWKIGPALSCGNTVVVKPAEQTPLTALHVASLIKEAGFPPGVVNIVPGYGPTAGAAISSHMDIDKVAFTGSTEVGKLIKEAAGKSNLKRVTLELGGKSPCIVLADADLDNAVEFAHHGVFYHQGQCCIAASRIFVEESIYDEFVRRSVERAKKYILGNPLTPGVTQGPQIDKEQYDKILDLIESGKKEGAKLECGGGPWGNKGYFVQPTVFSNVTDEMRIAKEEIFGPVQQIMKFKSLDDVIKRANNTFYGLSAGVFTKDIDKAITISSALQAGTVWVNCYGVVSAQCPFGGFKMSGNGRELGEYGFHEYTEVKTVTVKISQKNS

[4] = biological target: T4, Retinaldehyde dehydrogenase 3 (Homo sapiens, UniProt P47895); assay: Inhibition of human recombinant ALDH1A3 pre-incubated for 5 mins before acetaldehyde addition by continuous spectrometric assay relative to control
T4 sequence (P47895 whole entry): T2 sequence (whole entry)
How it was run: (§2)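 IC50 is the concentration giving 50% inhibition of the human recombinant isoform. Compounds with no significant inhibition at 25 μM were listed as not active and had no IC50 determined.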

[5] = biological target: T5, Aldehyde dehydrogenase 1A1 (Homo sapiens, UniProt P00352); assay: Inhibition of human recombinant ALDH1A1 pre-incubated for 5 mins before acetaldehyde addition by continuous spectrometric assay relative to control; how it was run: as §2
T5 sequence (P00352 whole entry): T3 sequence (whole entry)

[6] = biological target: T6, Retinal dehydrogenase 2 (Homo sapiens, UniProt O94788); assay: Competitive inhibition of human recombinant ALDH1A2 pre-incubated for 5 mins before acetaldehyde addition by continuous spectrometric assay relative to control
T6 sequence (O94788 whole entry): T1 sequence (whole entry)

[7] = biological target: T4, Retinaldehyde dehydrogenase 3; assay: Competitive inhibition of human recombinant ALDH1A3 pre-incubated for 5 mins before acetaldehyde addition by continuous spectrometric assay relative to control
[8] = biological target: T5, Aldehyde dehydrogenase 1A1; assay: Competitive inhibition of human recombinant ALDH1A1 pre-incubated for 5 mins before acetaldehyde addition by continuous spectrometric assay relative to control
[9] = biological target: T6, Retinal dehydrogenase 2; assay: Inhibition of human recombinant ALDH1A2 pre-incubated for 5 mins before acetaldehyde addition by continuous spectrometric assay relative to control; how it was run: as §2
[10] = test system: U-87 MG; assay: Antiproliferative activity against human U87MG cells assessed as reduction in cell vitality at 100 nM to 10 uM incubated for 72 hrs by MTT assay; type: functional, cell-based; settings: U-87MG ATCC

Activity [1] | Activity [2] | Activity [3] | IC50 [4] | IC50 [5] | Ki [6] | Ki [7] | Ki [8] | IC50 [9] | IC50 ([5]; read-out: IC50) | IC50 ([9]; read-out: IC50) | Compound | Activity [10]
75 to 100% | 75 to 100% | 75 to 100% |  |  |  |  |  |  |  |  | COc1ccc(-c2cn3cccc(-c4ccc(Cl)cc4)c3n2)cc1 | 
75 to 100% | 75 to 100% | 75 to 100% |  |  |  |  |  |  |  |  | COc1ccc(-c2cn3cccc(-c4cc(OC)cc(OC)c4)c3n2)cc1 | 
25 to 50% | 0 to 25% | 75 to 100% | 0.66 µM | Not Active | 0.92 µM | 0.12 µM | 79.5 µM | Not Active |  |  | COC(=O)c1ccc(-c2cccn3cc(-c4ccccc4)nc23)cc1 | 
75 to 100% | 75 to 100% | 75 to 100% |  |  |  |  |  |  |  |  | COc1ccc(-c2cn3cccc(-c4ccc(F)cc4)c3n2)cc1 | 
75 to 100% | 75 to 100% | 75 to 100% |  |  |  |  |  |  |  |  | COc1cccc(-c2cn3cccc(-c4cc(OC)c(OC)c(OC)c4)c3n2)c1 | 
50 to 75% | 50 to 75% | 75 to 100% | 5.5 µM |  | 27.6 µM | 8.7 µM | 168 µM |  | 168 µM | 27.6 µM | Clc1ccc(-c2cccn3cc(-c4ccccc4)nc23)cc1 | Active
50 to 75% | 50 to 75% | 75 to 100% | 80.6 µM | Not Active |  |  |  |  |  | 61.4 µM | c1ccc(-c2cn3cccc(-c4ccccc4)c3n2)cc1 | 
75 to 100% | 75 to 100% | 75 to 100% |  |  |  |  |  |  |  |  | COc1ccc(-c2cn3cccc(-c4cc(OC)c(OC)c(OC)c4)c3n2)cc1 | 
75 to 100% | 50 to 75% | 75 to 100% |  |  |  |  |  |  |  |  | COC(=O)c1ccc(-c2cccn3cc(-c4ccc(OC)cc4)nc23)cc1 | 
75 to 100% | 75 to 100% | 75 to 100% |  |  |  |  |  |  |  |  | c1ccc(-c2ccc(-c3cccn4cc(-c5ccccc5)nc34)cc2)cc1 | 
75 to 100% | 50 to 75% | 75 to 100% |  |  |  |  |  |  |  |  | Cc1ccc(-c2cn3cccc(-c4ccc(Cl)cc4)c3n2)cc1 | 
75 to 100% | 75 to 100% | 75 to 100% |  |  |  |  |  |  |  |  | O=C(COc1ccc(-c2cccn3cc(-c4ccccc4)nc23)cc1)c1ccccc1 | 
50 to 75% | 50 to 75% | 75 to 100% | 4.3 µM | Not Active |  |  |  | Not Active |  |  | COc1cccc(-c2cn3cccc(-c4ccc(Cl)cc4)c3n2)c1 | 
25 to 50% | 25 to 50% | 75 to 100% | 6 µM | Not Active |  |  |  | Not Active |  |  | Fc1ccc(-c2cccn3cc(-c4ccccc4)nc23)cc1 | 
50 to 75% | 75 to 100% | 75 to 100% |  |  |  |  |  |  |  |  | Cc1ccc(-c2cn3cccc(-c4ccc(F)cc4)c3n2)cc1 | 
75 to 100% | 75 to 100% | 50 to 75% |  |  |  |  |  |  |  |  | COc1ccc(-c2cn3cccc(-c4ccc(-c5ccccc5)cc4)c3n2)cc1 | 
75 to 100% | 75 to 100% | 50 to 75% |  |  |  |  |  |  |  |  | CC(C)Cc1ccc(-c2cccn3cc(-c4ccccc4)nc23)cc1 | 
50 to 75% | 50 to 75% | 75 to 100% |  |  |  |  |  |  |  |  | Cc1ccc(-c2cn3cccc(-c4ccccc4)c3n2)cc1 | 
25 to 50% | 50 to 75% | 75 to 100% | 7.2 µM | Not Active |  |  |  | Not Active |  |  | COc1cccc(-c2cn3cccc(-c4ccc(F)cc4)c3n2)c1 | 
75 to 100% | 75 to 100% | 75 to 100% |  |  |  |  |  |  |  |  | COc1cccc(-c2cn3cccc(-c4ccc(-c5ccccc5)cc4)c3n2)c1 | 
